From BindingDB's records for doi:10.1021/np2003066 (The University of Montana, 2011)

Target: Interleukin-1 beta (Homo sapiens, UniProt P01584)
Assay: Induction of IL-1 beta production in LPS-induced human THP-1 cells by ELISA
In short: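 THP-1 cells were differentiated with PMA (1 μg/mL) for 24 h, scraped, pelleted and resuspended at 1.0 × 10^6 cells/mL. They were exposed together to test inhibitor, LPS [20 ng/mL] and TiO2 nanowires (100 μg/ml) for 24 h at 37 °C in a CO2 incubator. IL-1β released was measured by DuoSet ELISA, and IC50 was derived from the post-exposure IL-1β levels.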

Sequence of Interleukin-1 beta (P01584 117-269 limits assumed): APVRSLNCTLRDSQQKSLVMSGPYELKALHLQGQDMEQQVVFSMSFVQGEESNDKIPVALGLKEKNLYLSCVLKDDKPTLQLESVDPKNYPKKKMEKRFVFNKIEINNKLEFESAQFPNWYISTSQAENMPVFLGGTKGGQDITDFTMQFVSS

| IC50 [µM] | SMILES |
| --- | --- |
| 2 | CC(=O)N[C@@H](Cc1ccc(O)cc1)C(=O)N[C@H](C(=O)N[C@@H](C)C(=O)N[C@H](C=O)CC(=O)O)C(C)C |
| 15.5 | C=C1[C@@]2(C)C[C@H]3[C@]4(C)CCC(=O)C(C)(C)[C@H]4CC[C@]3(C)[C@]1(C(=O)OC)C(=O)[C@@](C)(O)C2=O |
| 2.7 | C=C1[C@@]2(C)C[C@H]3[C@]4(C)CC[C@@H](O)C(C)(C)[C@H]4CC[C@]3(C)[C@]1(C(=O)OC)C(=O)[C@@](C)(O)C2=O |
| 3.7 | C=C1[C@@]2(C)C[C@@H]3[C@](C)(CC=C4C(C)(C)OC(=O)CC[C@]43C)[C@]1(C(=O)OC)C(=O)[C@@](C)(O)C2=O |
| 37.8 | C=C(C)C1=CC[C@@]2(C)[C@@H](C[C@]3(C)C(=C)[C@@]2(C(=O)OC)C(=O)[C@@](C)(O)C3=O)[C@]1(C)CCC(=O)O |
| 4.4 | C=C1[C@@]2(C)C[C@H]3C(C)=C4CC(=O)OC(C)(C)C4=CC[C@]3(C)[C@]1(C(=O)OC)C(=O)[C@@](C)(O)C2=O [BERKELEYDIONE] |

| SMILES | IC50 [µM] |
| --- | --- |
| C=C1[C@@]2(C)C[C@H]3[C@]4(C)CCC(=O)OC(C)(C)[C@@H]4CC[C@]3(C)[C@]1(C(=O)OC)C(=O)[C@@](C)(O)C2=O | 34.3 |
